ChEMBL document CHEMBL2203113, “Discovery of 2-(2-oxo-1-phenyl-5-pyridin-2-yl-1,2-dihydropyridin-3-yl)benzonitrile (perampanel): a novel, noncompetitive α-amino-3-hydroxy-5-methyl-4-isoxazolepropanoic acid (AMPA) receptor antagonist” (J Med Chem, 2012)

Key:
[1] = Antagonist activity at AMPA receptor in E18 rat cerebral cortical neurons assessed as inhibition of AMPA-induced intracellular Ca2+ response by fura-2 AM dye based fluorimetry; format: functional, cell-based
[2] = system: Mus musculus; experiment: Anticonvulsant activity in po dosed ddY mouse AMPA-induced seizure model; format: functional; conditions: read-out: MED
In short: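 Male 5-week-old ddY mice given compound orally as a 0.5% MC suspension 1 h before challenge. Clonic seizures induced by intracerebroventricular AMPA infusion at 2 nmol/5 μL/min; latency to clonic seizure recorded. MED taken as lowest dose giving statistically significant prolongation of latency.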

[3] = system: Rattus norvegicus; experiment: AUC in Sprague-Dawley rat at 1 mg/kg, iv; format: ADME, organism-based, Plasma; set-up: dose 1 mg/kg, route intravenous; conditions: in vivo
In short: (§1)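 Fasted male Sprague-Dawley rats, single 1 mg/kg dose iv or po, n = 3 per route. Blood drawn at set time points; plasma deproteinized with methanol/60% perchloric solution (500:1 v/v) and assayed by HPLC with fluorescence. Parameters from mean plasma concentrations of three animals by model-independent analysis; F = AUC(0-inf) oral/iv ratio.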

[4] = Cmax in Sprague-Dawley rat at 1 mg/kg, po; format: ADME, organism-based; set-up: dose 1 mg/kg, route oral; conditions: in vivo; in short: as §1
[5] = Oral bioavailability in Sprague-Dawley rat at 1 mg/kg; format: ADME, organism-based; conditions: in vivo; in short: as §1
[6] = Half life in healthy human; format: ADME, organism-based; conditions: in vivo
[7] = Tmax in Sprague-Dawley rat at 1 mg/kg, po; format: ADME, organism-based; set-up: dose 1 mg/kg, route oral; conditions: in vivo; in short: as §1
[8] = system: Mus musculus; experiment: Anticonvulsant activity in ICR mouse pentylenetetrazole-induced seizure model at 0.75 to 3 mg/kg, po after 30 mins; format: functional; conditions: 0.5 h, dose mg/kg 0.75-3
[9] = Half life in Sprague-Dawley rat at 1 mg/kg, iv; format: ADME, organism-based; set-up: dose 1 mg/kg, route intravenous; conditions: in vivo; in short: as §1
[10] = Plasma clearance in Sprague-Dawley rat at 1 mg/kg, iv; format: ADME, organism-based; set-up: dose 1 mg/kg, route intravenous; in short: as §1
[11] = system: Nucleic Acid; experiment: Ratio of drug level in CSF to fraction unbound in plasma in ddY mouse at 0.5 mg/kg, ip after 20 mins; format: ADME, organism-based, Rattus norvegicus; set-up: dose 0.5 mg/kg, route intraperitoneal; conditions: in vivo
In short: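 Male ddY mice were dosed ip. CSF was taken by cisternal puncture and processed like plasma: deproteinized with methanol/60% perchloric solution (500:1 v/v), then analysed by HPLC with fluorescence detection. The ratio is CSF concentration over unbound plasma concentration. Each value is the mean of two or three animals.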

[12] = system: Mus musculus; experiment: Anticonvulsant activity in DBA/2J mouse audinogenic seizure model at 0.3 to 3 mg/kg, po after 1 hr; format: functional; conditions: dose mg/kg 0.3-3
[13] = system: Rattus norvegicus; experiment: AUC in Sprague-Dawley rat at 1 mg/kg, po; format: ADME, organism-based, Plasma; set-up: dose 1 mg/kg, route oral; conditions: in vivo; in short: as §1
[14] = system: Mus musculus; experiment: Anticonvulsant activity in ddY mouse MES-induced seizure model 0.75 to 2.12 mg/kg, po after 1hr; format: functional; conditions: dose mg/kg 0.75-2.12
[15] = Volume of distribution at steady state in Sprague-Dawley rat at 1 mg/kg, iv; format: ADME, organism-based; set-up: dose 1 mg/kg, route intravenous; conditions: in vivo, read-out: Vdss; in short: as §1
[16] = Ratio of drug level in brain to plasma in Sprague-Dawley rat at 10 mg/kg, po after 30 mins; format: ADME, organism-based; set-up: dose 10 mg/kg, route oral; conditions: brain and plasma, read-out: BPR
In short: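 Male Sprague–Dawley rats were dosed orally. Brain was homogenized in two volumes of water. Brain homogenate and plasma were deproteinized with methanol/60% perchloric solution (500:1 v/v) and quantified by HPLC with fluorescence detection. The ratio is brain over plasma concentration, each value the mean of two or three animals.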

[17] = Ratio of drug level in brain to plasma in ddY mouse at 3 mg/kg, po after 60 mins; format: ADME, organism-based; set-up: dose 3 mg/kg, route oral; conditions: brain and plasma, read-out: BPR
In short: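 Male ddY mice dosed orally at 3 mg/kg; brain and plasma taken at 60 min. Brain homogenized in two volumes of water, then processed like plasma (methanol/perchloric deproteinization, HPLC with fluorescence). Ratio is the mean of two or three animals.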

## O=c1c(-c2ccsc2)cc(-c2ccccn2)cn1-c1cccnc1
[1]
  IC50: 780 nM

## O=c1c(-c2ccccc2Cl)cc(-c2ccccn2)cn1-c1cccnc1
[1]
  IC50: 400 nM
[2]
  minimal effective dose: 25 mg/kg

## N#Cc1sccc1-c1cc(-c2ccccn2)cn(-c2cccnc2)c1=O
[1]
  IC50: 180 nM
[2]
  minimal effective dose: 25 mg/kg

## O=c1c(-c2ccccc2C(F)(F)F)cc(-c2ccccn2)cn1-c1cccnc1
[1]
  IC50: 2100 nM

## O=c1c(-c2cccnc2F)cc(-c2ccccn2)cn1-c1cccnc1
[1]
  IC50: 1450 nM
[2]
  minimal effective dose: 10 mg/kg

## N#Cc1ccccc1-c1cc(-c2cccnc2)cn(-c2ccccc2)c1=O
[1]
  IC50: 4020 nM

## N#Cc1ccccc1-c1cc(-c2ccncc2)cn(-c2ccccc2)c1=O
[1]
  IC50: 5530 nM

## N#Cc1ccccc1-c1cc(-c2ccccc2)cn(-c2ccccc2)c1=O
[1]
  IC50: 330 nM
[2]
  minimal effective dose: 25 mg/kg

## N#Cc1ccccc1-c1cc(-c2ccccc2F)cn(-c2ccccc2)c1=O
[1]
  IC50: 200 nM

## N#Cc1ccccc1-c1cc(-c2cccs2)cn(-c2ccccc2)c1=O
[1]
  IC50: 100 nM

## N#Cc1ccccc1-c1cc(-c2ccccc2C#N)c(=O)n(-c2ccccc2)c1
[1]
  IC50: 8430 nM

## COc1ccccc1-c1cc(-c2ccccc2C#N)c(=O)n(-c2ccccc2)c1
[1]
  IC50: 740 nM

## N#Cc1ccccc1-c1cc(-c2ccsc2)cn(-c2ccccc2)c1=O
[1]
  IC50: 140 nM

## COc1cccc(-n2cc(-c3ccccn3)cc(-c3ccccc3C#N)c2=O)c1
[1]
  IC50: 250 nM

## COc1ccccc1-n1cc(-c2ccccn2)cc(-c2ccccc2C#N)c1=O
[1]
  IC50: 150 nM

## COc1ccc(-n2cc(-c3ccccn3)cc(-c3ccccc3C#N)c2=O)cc1
[1]
  IC50: 440 nM

## N#Cc1ccccc1-c1cc(-c2ccccn2)cn(-c2ccc(F)nc2)c1=O
[1]
  IC50: 500 nM

## N#Cc1ccccc1-c1cc(-c2ccccn2)cn(-c2ccccc2C#N)c1=O
[1]
  IC50: > 15000 nM

## N#Cc1ccc(-n2cc(-c3ccccn3)cc(-c3ccccc3C#N)c2=O)cc1
[1]
  IC50: 520 nM

## COc1ccc(-n2cc(-c3ccccn3)cc(-c3ccccc3C#N)c2=O)cn1
[1]
  IC50: 620 nM

## O=C1COC(c2ccccc2)=NN1c1ccccc1
[1]
  IC50: 9170 nM

## O=C1COC(c2ccccc2)=NN1Cc1ccccc1
[1]
  IC50: 33700 nM

## O=C1COC(c2ccccc2)=NN1C1CCCCC1
[1]
  IC50: > 150000 nM

## O=C1COC(C2CCCCC2)=NN1c1ccccc1
[1]
  IC50: > 150000 nM

## CCCC1=NN(c2ccccc2)C(=O)CO1
[1]
  IC50: > 150000 nM

## O=C1COC(Cc2ccccc2)=NN1c1ccccc1
[1]
  IC50: > 150000 nM

## O=C1CCC(c2ccccc2)=NN1c1ccccc1
[1]
  IC50: 28100 nM

## O=c1ccc(-c2ccccc2)cn1-c1ccccc1
[1]
  IC50: 69500 nM

## O=c1[nH]cc(-c2ccccc2)cc1-c1ccccc1
[1]
  IC50: 57700 nM

## O=c1c(-c2ccccc2)cc(-c2ccccc2)cn1-c1ccccc1
[1]
  IC50: 1080 nM

## O=c1c(-c2ccccc2)cc(-c2ccccn2)cn1-c1ccccc1
[1]
  IC50: 320 nM

## O=c1c(-c2ccccc2)cc(-c2ccccn2)cn1-c1cccnc1
[1]
  IC50: 440 nM

## N#Cc1cccc(-c2cc(-c3ccccn3)cn(-c3ccccc3)c2=O)c1
[1]
  IC50: 7260 nM

## N#Cc1ccc(-c2cc(-c3ccccn3)cn(-c3ccccc3)c2=O)cc1
[1]
  IC50: 28700 nM

## O=c1c(-c2ccccc2F)cc(-c2ccccn2)cn1-c1ccccc1
[1]
  IC50: 200 nM

## O=c1c(-c2ccccc2Cl)cc(-c2ccccn2)cn1-c1ccccc1
[1]
  IC50: 100 nM

## Cc1ccccc1-c1cc(-c2ccccn2)cn(-c2ccccc2)c1=O
[1]
  IC50: 400 nM

## COc1ccccc1-c1cc(-c2ccccn2)cn(-c2ccccc2)c1=O
[1]
  IC50: 1420 nM

## O=c1c(-c2cccnc2F)cc(-c2ccccn2)cn1-c1ccccc1
[1]
  IC50: 370 nM
[2]
  minimal effective dose: 5 mg/kg

## O=c1c(-c2cccnc2Cl)cc(-c2ccccn2)cn1-c1ccccc1
[1]
  IC50: 680 nM

## N#Cc1ncccc1-c1cc(-c2ccccn2)cn(-c2ccccc2)c1=O
[1]
  IC50: 200 nM
[2]
  minimal effective dose: 5 mg/kg

## N#Cc1ccccc1-c1cc(-c2ccccn2)cn(-c2cccnc2)c1=O
[1]
  IC50: 210 nM
[2]
  minimal effective dose: 10 mg/kg

## N#Cc1ccccc1-c1cc(-c2ccccn2)cn(-c2ccccc2)c1=O [PERAMPANEL]
[3]
  AUC: 0.56 µg/mL/h
[1]
  IC50: 60 nM
[4]
  Cmax: 170 ng/mL
[5]
  bioavailability: 64.3%
[6]
  half-life: 70 h
[7]
  Tmax: 0.5 h
[8]
  ED50: 0.94 mg/kg
[9]
  half-life: 2.37 h
[10]
  clearance: 30.3 mL/min/kg
[2]
  minimal effective dose: 2 mg/kg
[11]
  Ratio: 1.14
[12]
  ED50: 0.47 mg/kg
[13]
  AUC: 0.36 µg/mL/h
[14]
  ED50: 1.6 mg/kg
[15]
  Vd: 4.56 L/kg
[16]
  Kp at 0.5 h: 1.14
[17]
  Kp at 1 h: 1.06
